Reference: ChEMBL document CHEMBL3112572, “Substituted 4-phenyl-2-aminoimidazoles and 4-phenyl-4,5-dihydro-2-aminoimidazoles as voltage-gated sodium channel modulators” (Eur J Med Chem, 2014)

Each compound was assayed against T1, Sodium channel protein type 4 subunit alpha (Homo sapiens, UniProt P35499) (assay: Modulation of human Nav1.4 in closed state assessed as inhibition of inward current after 4 mins by whole-cell electrophysiology).
Outline: (§1)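 Automated whole-cell patch clamp (QPatch HT) on trypsin-EDTA-dissociated cells held in serum-free medium. Closed-state test pulse depolarizes from -100 mV. 0.1% DMSO vehicle for 4 min is followed by four cumulative bolus concentrations (0.3–10 µM, 0.1% DMSO final), each incubated 4 min. Peak inward current from the last three sweeps is compared with vehicle, and IC50 comes from a 4-parameter logistic fit constrained 0–100%, n≥3.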

T1 sequence (P35499 whole entry): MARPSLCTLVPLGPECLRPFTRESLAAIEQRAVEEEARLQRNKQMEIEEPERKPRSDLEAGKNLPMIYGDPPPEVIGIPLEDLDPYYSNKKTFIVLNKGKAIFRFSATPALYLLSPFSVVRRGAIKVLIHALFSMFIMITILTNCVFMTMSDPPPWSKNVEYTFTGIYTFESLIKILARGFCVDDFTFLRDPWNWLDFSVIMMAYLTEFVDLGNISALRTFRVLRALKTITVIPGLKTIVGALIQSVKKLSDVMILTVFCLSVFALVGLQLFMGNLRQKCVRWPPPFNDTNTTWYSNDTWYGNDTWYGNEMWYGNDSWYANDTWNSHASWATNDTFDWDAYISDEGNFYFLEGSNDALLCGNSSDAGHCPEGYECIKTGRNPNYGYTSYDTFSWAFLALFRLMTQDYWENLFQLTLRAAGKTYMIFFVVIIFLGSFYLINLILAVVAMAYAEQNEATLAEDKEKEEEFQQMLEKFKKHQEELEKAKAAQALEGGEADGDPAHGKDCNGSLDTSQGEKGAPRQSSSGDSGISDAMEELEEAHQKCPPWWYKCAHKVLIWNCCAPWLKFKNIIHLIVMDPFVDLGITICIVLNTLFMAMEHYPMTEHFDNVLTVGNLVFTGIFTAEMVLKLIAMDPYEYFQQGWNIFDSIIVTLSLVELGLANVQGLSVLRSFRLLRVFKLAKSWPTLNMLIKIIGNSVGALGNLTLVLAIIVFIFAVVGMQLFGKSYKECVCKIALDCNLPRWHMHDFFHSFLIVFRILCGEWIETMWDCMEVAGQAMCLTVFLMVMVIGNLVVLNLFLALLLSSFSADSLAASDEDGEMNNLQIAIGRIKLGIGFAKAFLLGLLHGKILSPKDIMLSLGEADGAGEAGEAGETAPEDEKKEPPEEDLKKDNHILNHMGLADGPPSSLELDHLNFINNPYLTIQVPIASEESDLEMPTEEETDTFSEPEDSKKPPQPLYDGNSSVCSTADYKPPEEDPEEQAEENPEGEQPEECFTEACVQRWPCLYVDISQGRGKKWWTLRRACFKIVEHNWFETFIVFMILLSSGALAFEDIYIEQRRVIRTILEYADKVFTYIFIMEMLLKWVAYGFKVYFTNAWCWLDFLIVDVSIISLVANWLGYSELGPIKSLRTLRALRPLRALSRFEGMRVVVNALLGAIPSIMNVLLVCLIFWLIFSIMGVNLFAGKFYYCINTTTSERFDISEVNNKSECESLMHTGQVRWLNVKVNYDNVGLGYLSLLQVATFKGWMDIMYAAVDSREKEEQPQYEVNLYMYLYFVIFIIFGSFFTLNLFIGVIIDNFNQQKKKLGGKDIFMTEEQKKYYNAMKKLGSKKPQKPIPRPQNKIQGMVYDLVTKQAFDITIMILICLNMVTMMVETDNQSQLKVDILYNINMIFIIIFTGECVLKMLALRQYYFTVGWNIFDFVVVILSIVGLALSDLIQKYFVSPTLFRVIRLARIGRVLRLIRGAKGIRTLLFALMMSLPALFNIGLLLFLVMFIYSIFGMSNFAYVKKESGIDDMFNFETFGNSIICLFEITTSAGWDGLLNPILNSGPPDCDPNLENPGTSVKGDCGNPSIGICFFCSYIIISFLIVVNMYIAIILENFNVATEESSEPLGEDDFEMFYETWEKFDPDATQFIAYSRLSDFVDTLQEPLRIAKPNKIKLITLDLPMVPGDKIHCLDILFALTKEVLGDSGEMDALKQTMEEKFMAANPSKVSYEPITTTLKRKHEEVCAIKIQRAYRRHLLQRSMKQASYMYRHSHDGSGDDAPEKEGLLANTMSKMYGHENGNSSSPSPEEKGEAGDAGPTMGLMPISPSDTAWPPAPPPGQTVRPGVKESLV

IC50 [µM] | Compound
> 30 | Nc1nc(-c2ccc(NC(=O)c3cc4ccccc4[nH]3)cc2)c[nH]1
> 30 | CNc1nc(-c2cccc(NC(=O)c3cc4ccccc4[nH]3)c2)cn1C(=O)OC(C)(C)C
> 30 | Nc1nc(-c2ccc(NC(=O)c3ccc[nH]3)cc2)c[nH]1
> 30 | CC(C)(C)OC(=O)n1cc(-c2ccc(NC(=O)c3ccc[nH]3)cc2)nc1N
> 30 | CC(C)(C)OC(=O)n1cc(-c2cccc(NC(=O)c3ccc[nH]3)c2)nc1N
> 30 | CNc1nc(-c2cccc(NC(=O)c3ccco3)c2)cn1C(=O)OC(C)(C)C
> 30 | CC(C)(C)OC(=O)n1cc(-c2ccc(NC(=O)c3ccco3)cc2)nc1N
> 30 | CC(C)(C)OC(=O)n1cc(-c2ccc(NC(=O)c3cc4ccccc4[nH]3)cc2)nc1N
> 30 | CC(C)(C)OC(=O)n1cc(-c2cccc(NC(=O)c3cc[nH]c3)c2)nc1N
> 30 | Nc1nc(-c2ccc(NC(=O)[C@@H]3CCCN3)cc2)c[nH]1

What follows are compounds tested against T2, Sodium channel protein type 9 subunit alpha (Homo sapiens, UniProt Q15858) (assay: Modulation of human Nav1.7 in closed state assessed as inhibition of inward current after 4 mins by whole-cell electrophysiology).
Outline: as §1

IC50 [µM] | Compound
> 30 | Nc1nc(-c2ccc(NC(=O)c3cc4ccccc4[nH]3)cc2)c[nH]1
> 30 | CNc1nc(-c2cccc(NC(=O)c3cc4ccccc4[nH]3)c2)cn1C(=O)OC(C)(C)C
> 30 | Nc1nc(-c2ccc(NC(=O)c3ccc[nH]3)cc2)c[nH]1
> 30 | CC(C)(C)OC(=O)n1cc(-c2ccc(NC(=O)c3ccc[nH]3)cc2)nc1N
> 30 | CC(C)(C)OC(=O)n1cc(-c2cccc(NC(=O)c3ccc[nH]3)c2)nc1N
> 30 | CNc1nc(-c2cccc(NC(=O)c3ccco3)c2)cn1C(=O)OC(C)(C)C
> 30 | CC(C)(C)OC(=O)n1cc(-c2ccc(NC(=O)c3ccco3)cc2)nc1N
> 30 | CC(C)(C)OC(=O)n1cc(-c2ccc(NC(=O)c3cc4ccccc4[nH]3)cc2)nc1N
> 30 | CC(C)(C)OC(=O)n1cc(-c2cccc(NC(=O)c3cc[nH]c3)c2)nc1N
> 30 | Nc1nc(-c2ccc(NC(=O)[C@@H]3CCCN3)cc2)c[nH]1

The compounds below were run against T2, Sodium channel protein type 9 subunit alpha (assay: Modulation of human Nav1.7 in open-inactivated state assessed as inhibition of inward current after 4 mins by whole-cell electrophysiology).
Outline: (§2)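 Cells dissociated with trypsin-EDTA are kept in serum-free medium and recorded by QPatch HT whole-cell clamp with a high-frequency, pathophysiological protocol. The open-inactivated test pulse depolarizes from about -70 mV. After 4 min of vehicle (0.1% DMSO), 0.3–10 µM is added cumulatively, 4 min per level. Percent inhibition of peak inward current uses the mean of the last three sweeps against vehicle. IC50 is fitted by a constrained 4-parameter logistic, mean ± SD of ≥3 experiments.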

IC50 [µM] | Compound
> 30 | Nc1nc(-c2ccc(NC(=O)c3cc4ccccc4[nH]3)cc2)c[nH]1
> 30 | CNc1nc(-c2cccc(NC(=O)c3cc4ccccc4[nH]3)c2)cn1C(=O)OC(C)(C)C
27 | Nc1nc(-c2ccc(NC(=O)c3ccc[nH]3)cc2)c[nH]1
> 30 | CC(C)(C)OC(=O)n1cc(-c2ccc(NC(=O)c3ccc[nH]3)cc2)nc1N
> 30 | CC(C)(C)OC(=O)n1cc(-c2cccc(NC(=O)c3ccc[nH]3)c2)nc1N
26 | CNc1nc(-c2cccc(NC(=O)c3ccco3)c2)cn1C(=O)OC(C)(C)C
22 | CC(C)(C)OC(=O)n1cc(-c2ccc(NC(=O)c3ccco3)cc2)nc1N
> 30 | CC(C)(C)OC(=O)n1cc(-c2ccc(NC(=O)c3cc4ccccc4[nH]3)cc2)nc1N
> 30 | CC(C)(C)OC(=O)n1cc(-c2cccc(NC(=O)c3cc[nH]c3)c2)nc1N
> 30 | Nc1nc(-c2ccc(NC(=O)[C@@H]3CCCN3)cc2)c[nH]1

These compounds were tested against T1, Sodium channel protein type 4 subunit alpha (assay: Modulation of human Nav1.4 in open-inactivated state assessed as inhibition of inward current after 4 mins by whole-cell electrophysiology).
Outline: as §2

IC50 [µM] | Compound
2 | CCN(CC)CC(=O)Nc1c(C)cccc1C [LIDOCAINE]
> 30 | Nc1nc(-c2ccc(NC(=O)c3cc4ccccc4[nH]3)cc2)c[nH]1
> 30 | CNc1nc(-c2cccc(NC(=O)c3cc4ccccc4[nH]3)c2)cn1C(=O)OC(C)(C)C
> 30 | Nc1nc(-c2ccc(NC(=O)c3ccc[nH]3)cc2)c[nH]1
> 30 | CC(C)(C)OC(=O)n1cc(-c2ccc(NC(=O)c3ccc[nH]3)cc2)nc1N
25 | CC(C)(C)OC(=O)n1cc(-c2cccc(NC(=O)c3ccc[nH]3)c2)nc1N
> 30 | CNc1nc(-c2cccc(NC(=O)c3ccco3)c2)cn1C(=O)OC(C)(C)C
> 30 | CC(C)(C)OC(=O)n1cc(-c2ccc(NC(=O)c3ccco3)cc2)nc1N
28 | CC(C)(C)OC(=O)n1cc(-c2ccc(NC(=O)c3cc4ccccc4[nH]3)cc2)nc1N
> 30 | CC(C)(C)OC(=O)n1cc(-c2cccc(NC(=O)c3cc[nH]c3)c2)nc1N
> 30 | Nc1nc(-c2ccc(NC(=O)[C@@H]3CCCN3)cc2)c[nH]1

What follows are compounds tested against T3, Sodium channel protein type 3 subunit alpha (Homo sapiens, UniProt Q9NY46) (assay: Modulation of human Nav1.3 in closed state assessed as inhibition of inward current after 4 mins by whole-cell electrophysiology).
T3 sequence (Q9NY46 whole entry): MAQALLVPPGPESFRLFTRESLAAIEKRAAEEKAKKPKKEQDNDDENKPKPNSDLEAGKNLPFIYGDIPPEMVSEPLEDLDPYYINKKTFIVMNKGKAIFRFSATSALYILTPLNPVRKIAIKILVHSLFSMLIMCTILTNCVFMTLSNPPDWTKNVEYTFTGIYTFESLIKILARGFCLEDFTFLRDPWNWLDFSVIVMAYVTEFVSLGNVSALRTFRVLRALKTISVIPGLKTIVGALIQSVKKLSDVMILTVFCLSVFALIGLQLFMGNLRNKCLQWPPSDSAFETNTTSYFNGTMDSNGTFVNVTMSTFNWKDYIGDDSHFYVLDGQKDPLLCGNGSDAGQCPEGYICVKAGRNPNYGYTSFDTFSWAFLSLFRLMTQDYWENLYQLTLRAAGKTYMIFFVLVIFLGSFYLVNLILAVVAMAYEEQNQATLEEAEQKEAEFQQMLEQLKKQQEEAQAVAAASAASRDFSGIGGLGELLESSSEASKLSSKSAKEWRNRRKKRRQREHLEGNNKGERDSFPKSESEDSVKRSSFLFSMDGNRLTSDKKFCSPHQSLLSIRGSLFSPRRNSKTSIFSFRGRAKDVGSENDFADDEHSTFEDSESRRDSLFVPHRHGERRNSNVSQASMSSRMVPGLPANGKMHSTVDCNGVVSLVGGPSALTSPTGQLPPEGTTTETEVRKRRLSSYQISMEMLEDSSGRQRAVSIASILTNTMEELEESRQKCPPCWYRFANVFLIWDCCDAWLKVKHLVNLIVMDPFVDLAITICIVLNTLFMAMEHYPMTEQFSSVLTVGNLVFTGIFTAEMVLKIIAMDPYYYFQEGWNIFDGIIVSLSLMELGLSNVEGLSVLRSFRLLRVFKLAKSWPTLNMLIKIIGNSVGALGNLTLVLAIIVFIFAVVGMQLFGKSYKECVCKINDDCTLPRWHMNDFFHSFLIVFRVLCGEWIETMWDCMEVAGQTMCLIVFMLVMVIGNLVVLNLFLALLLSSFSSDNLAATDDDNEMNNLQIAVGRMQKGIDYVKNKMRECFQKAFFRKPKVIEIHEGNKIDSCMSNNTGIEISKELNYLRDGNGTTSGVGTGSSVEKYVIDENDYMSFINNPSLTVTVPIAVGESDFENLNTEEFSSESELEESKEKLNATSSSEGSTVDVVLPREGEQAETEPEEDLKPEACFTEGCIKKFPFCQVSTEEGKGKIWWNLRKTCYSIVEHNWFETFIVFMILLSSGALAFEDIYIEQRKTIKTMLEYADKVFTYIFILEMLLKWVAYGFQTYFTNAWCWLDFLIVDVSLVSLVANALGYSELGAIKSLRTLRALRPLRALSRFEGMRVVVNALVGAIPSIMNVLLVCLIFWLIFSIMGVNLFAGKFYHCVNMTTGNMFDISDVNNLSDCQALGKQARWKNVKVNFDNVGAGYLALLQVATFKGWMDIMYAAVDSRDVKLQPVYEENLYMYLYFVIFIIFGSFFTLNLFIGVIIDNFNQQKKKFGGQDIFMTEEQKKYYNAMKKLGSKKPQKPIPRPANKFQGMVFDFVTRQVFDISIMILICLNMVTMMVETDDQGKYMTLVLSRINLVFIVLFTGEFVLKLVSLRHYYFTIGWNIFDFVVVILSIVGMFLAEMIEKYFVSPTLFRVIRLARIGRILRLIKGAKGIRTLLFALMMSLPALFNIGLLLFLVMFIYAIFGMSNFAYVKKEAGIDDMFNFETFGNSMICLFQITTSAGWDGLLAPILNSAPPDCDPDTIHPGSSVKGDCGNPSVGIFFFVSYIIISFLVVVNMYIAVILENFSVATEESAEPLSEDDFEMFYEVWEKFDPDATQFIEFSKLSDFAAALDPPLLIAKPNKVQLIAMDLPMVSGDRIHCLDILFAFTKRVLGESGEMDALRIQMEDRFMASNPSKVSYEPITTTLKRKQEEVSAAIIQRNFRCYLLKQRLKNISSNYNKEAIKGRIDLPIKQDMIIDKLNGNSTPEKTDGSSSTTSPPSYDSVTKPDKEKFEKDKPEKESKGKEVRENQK
Outline: as §1

IC50 [µM] | Compound
> 30 | Nc1nc(-c2ccc(NC(=O)c3cc4ccccc4[nH]3)cc2)c[nH]1
> 30 | CNc1nc(-c2cccc(NC(=O)c3cc4ccccc4[nH]3)c2)cn1C(=O)OC(C)(C)C
> 30 | Nc1nc(-c2ccc(NC(=O)c3ccc[nH]3)cc2)c[nH]1
> 30 | CC(C)(C)OC(=O)n1cc(-c2ccc(NC(=O)c3ccc[nH]3)cc2)nc1N
> 30 | CC(C)(C)OC(=O)n1cc(-c2cccc(NC(=O)c3ccc[nH]3)c2)nc1N
> 30 | CNc1nc(-c2cccc(NC(=O)c3ccco3)c2)cn1C(=O)OC(C)(C)C
> 30 | CC(C)(C)OC(=O)n1cc(-c2ccc(NC(=O)c3ccco3)cc2)nc1N
> 30 | CC(C)(C)OC(=O)n1cc(-c2ccc(NC(=O)c3cc4ccccc4[nH]3)cc2)nc1N
> 30 | CC(C)(C)OC(=O)n1cc(-c2cccc(NC(=O)c3cc[nH]c3)c2)nc1N
> 30 | Nc1nc(-c2ccc(NC(=O)[C@@H]3CCCN3)cc2)c[nH]1

The compounds below were run against T3, Sodium channel protein type 3 subunit alpha (assay: Modulation of human Nav1.3 in open-inactivated state assessed as inhibition of inward current after 4 mins by whole-cell electrophysiology).

IC50 [µM] | Compound
10.5 | CCN(CC)CC(=O)Nc1c(C)cccc1C [LIDOCAINE]
> 30 | Nc1nc(-c2ccc(NC(=O)c3cc4ccccc4[nH]3)cc2)c[nH]1
> 30 | CNc1nc(-c2cccc(NC(=O)c3cc4ccccc4[nH]3)c2)cn1C(=O)OC(C)(C)C
> 30 | Nc1nc(-c2ccc(NC(=O)c3ccc[nH]3)cc2)c[nH]1
> 30 | CC(C)(C)OC(=O)n1cc(-c2ccc(NC(=O)c3ccc[nH]3)cc2)nc1N
25 | CC(C)(C)OC(=O)n1cc(-c2cccc(NC(=O)c3ccc[nH]3)c2)nc1N
> 30 | CNc1nc(-c2cccc(NC(=O)c3ccco3)c2)cn1C(=O)OC(C)(C)C
27 | CC(C)(C)OC(=O)n1cc(-c2ccc(NC(=O)c3ccco3)cc2)nc1N
22 | CC(C)(C)OC(=O)n1cc(-c2ccc(NC(=O)c3cc4ccccc4[nH]3)cc2)nc1N
23 | CC(C)(C)OC(=O)n1cc(-c2cccc(NC(=O)c3cc[nH]c3)c2)nc1N
13 | Nc1nc(-c2ccc(NC(=O)[C@@H]3CCCN3)cc2)c[nH]1
